Experimental data as given in ChEMBL document CHEMBL1649151, “Urinary bactericidal activity of Doripenem versus that of levofloxacin in patients with complicated urinary tract infections or pyelonephritis” (Antimicrob Agents Chemother, 2009).
≈ marks a conversion by molar mass, not a printed value.

Legend:
Escherichia coli [1] = assay: Antimicrobial activity against Escherichia coli 1821385 B-C isolated from patient with pyelonephritis assessed as >3-log reduction in urinary bacterial titer after 8 hrs; format: functional, Urine
How it was run: (§1)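 Urine was collected on day 3 of i.v. therapy (steady state) over 4-h intervals from infusion start (0–4 to 20–24 h), stored at –80°C and sterile filtered. It was serially diluted twofold (1:0 up to 1:131,072) in the patient's own pre-dose drug-free urine. Microdilution used a final inoculum of 1.0 x 10^6 to 9.5 x 10^6 CFU/ml, incubated 18 h at 37°C in air. 10 µl was subcultured onto 5% blood Columbia agar for 24 h at 37°C. The bactericidal endpoint was >99.9% (>3-log) kill, reported as a reciprocal titer.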

Enterococcus faecalis [2] = assay: Antimicrobial activity against Enterococcus faecalis 2215770 B-T isolated from patient with pyelonephritis by Etest; format: functional
Escherichia coli [3] = assay: Antimicrobial activity against Escherichia coli 1889646 B-F isolated from patient with pyelonephritis assessed as >3-log reduction in urinary bacterial titer after 16 hrs; format: functional, Urine; how it was run: as §1
Escherichia coli [4] = assay: Antimicrobial activity against Escherichia coli 1780063 B-A isolated from patient with pyelonephritis assessed as >3-log reduction in urinary bacterial titer after 20 hrs; format: functional, Urine
How it was run: (§2)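 Urine was collected before dosing and on day 3 of i.v. therapy (steady state), in 4-h intervals from infusion start (0–4 to 20–24 h), stored at −80°C and sterile filtered. It was serially diluted twofold (1:0 to 1:131,072) in the patient's drug-free pre-dose urine. Microdilution used an inoculum of 1.0 x 10^6–9.5 x 10^6 CFU/ml, incubated 18 h at 37°C, then subcultured 24 h on blood agar. The endpoint was >99.9% kill, reported as reciprocal titer.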

Enterococcus faecalis [5] = assay: Antimicrobial activity against Enterococcus faecalis 2215770 B-T isolated from patient with pyelonephritis assessed as >3-log reduction in urinary bacterial titer after 12 hrs; format: functional, Urine; how it was run: as §2
Escherichia coli [6] = assay: Antimicrobial activity against Escherichia coli 2297257 B-W isolated from patient with pyelonephritis assessed as >3-log reduction in urinary bacterial titer after 8 hrs; format: functional, Urine
Escherichia coli [7] = assay: Antimicrobial activity against Escherichia coli 1889645 B-I isolated from patient with pyelonephritis assessed as >3-log reduction in urinary bacterial titer after 20 hrs; format: functional, Urine; how it was run: as §1
Escherichia coli [8] = assay: Antimicrobial activity against Escherichia coli 1949825 B-K isolated from patient with pyelonephritis by Etest; format: functional
Escherichia coli [9] = assay: Antimicrobial activity against Escherichia coli 1949826 B-L isolated from patient with pyelonephritis assessed as >3-log reduction in urinary bacterial titer after 4 hrs; format: functional, Urine
How it was run: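 Patient urine was collected on day 3 of i.v. therapy (steady state) over 4-h intervals after infusion start, stored at –80°C, and sterile filtered. It was twofold serially diluted (1:0 to 1:131,072) in the patient's own pre-dose drug-free urine, inoculated to 1.0 x 10^6–9.5 x 10^6 CFU/ml, and incubated for 18 h at 37°C. Subcultures were grown on blood agar for 24 h. The UBT is the reciprocal of the highest dilution giving >99.9% kill.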

Escherichia coli [10] = assay: Antimicrobial activity against Escherichia coli 1821385 B-C isolated from patient with pyelonephritis by Etest; format: functional
Escherichia coli [11] = assay: Antimicrobial activity against Escherichia coli 1780063 B-A isolated from patient with pyelonephritis assessed as >3-log reduction in urinary bacterial titer after 24 hrs; format: functional, Urine; how it was run: as §2
Escherichia coli [12] = assay: Antimicrobial activity against Escherichia coli 1889645 B-I isolated from patient with pyelonephritis assessed as >3-log reduction in urinary bacterial titer after 16 hrs; format: functional, Urine; how it was run: as §1
Escherichia coli [13] = assay: Antimicrobial activity against Escherichia coli 1889645 B-I isolated from patient with pyelonephritis assessed as >3-log reduction in urinary bacterial titer after 8 hrs; format: functional, Urine; how it was run: as §1
Pseudomonas aeruginosa [14] = assay: Antimicrobial activity against Pseudomonas aeruginosa 1821383 B-E isolated from patient with pyelonephritis assessed as >3-log reduction in urinary bacterial titer after 24 hrs; format: functional, Urine
Pseudomonas aeruginosa [15] = assay: Antimicrobial activity against Pseudomonas aeruginosa 1821383 B-E isolated from patient with pyelonephritis assessed as >3-log reduction in urinary bacterial titer after 20 hrs; format: functional, Urine
Staphylococcus aureus [16] = assay: Antimicrobial activity against Staphylococcus aureus 1889640 A-Z isolated from patient with pyelonephritis assessed as >3-log reduction in urinary bacterial titer after 4 hrs; format: functional, Urine
Escherichia coli [17] = assay: Antimicrobial activity against Escherichia coli 1889647 B-H isolated from patient with pyelonephritis assessed as >3-log reduction in urinary bacterial titer after 20 hrs; format: functional, Urine; how it was run: as §1
Staphylococcus aureus [18] = assay: Antimicrobial activity against Staphylococcus aureus 1889640 A-Z isolated from patient with pyelonephritis assessed as >3-log reduction in urinary bacterial titer after 8 hrs; format: functional, Urine
Escherichia coli [19] = assay: Antimicrobial activity against Escherichia coli 1821386 B-D isolated from patient with pyelonephritis by Etest; format: functional
Pseudomonas aeruginosa [20] = assay: Antimicrobial activity against Pseudomonas aeruginosa 2062713 B-Q isolated from patient with pyelonephritis assessed as >3-log reduction in urinary bacterial titer after 4 hrs; format: functional, Urine
Escherichia coli [21] = assay: Antimicrobial activity against Escherichia coli 1780064 A-X isolated from patient with pyelonephritis assessed as >3-log reduction in urinary bacterial titer after 4 hrs; format: functional, Urine; how it was run: as §1
Enterococcus faecalis [22] = assay: Antimicrobial activity against Enterococcus faecalis 2297262-10 B-V isolated from patient with pyelonephritis by Etest; format: functional
Enterococcus faecalis [23] = assay: Antimicrobial activity against Enterococcus faecalis 2215767-10 B-S isolated from patient with pyelonephritis assessed as >3-log reduction in urinary bacterial titer after 8 hrs; format: functional, Urine; how it was run: as §2
[24] = test system: Staphylococcus epidermidis; assay: Antimicrobial activity against Staphylococcus epidermidis 1949822 B-J isolated from patient with pyelonephritis assessed as >3-log reduction in urinary bacterial titer after 4 hrs; format: functional, Urine
Serratia marcescens = assay: Antimicrobial activity against Serratia marcescens 2297260 B-U isolated from patient with pyelonephritis assessed as >3-log reduction in urinary bacterial titer after 24 hrs; format: functional, Urine
[25] = test system: Staphylococcus epidermidis; assay: Antimicrobial activity against Staphylococcus epidermidis 1949822 B-J isolated from patient with pyelonephritis assessed as >3-log reduction in urinary bacterial titer after 12 hrs; format: functional, Urine
Escherichia coli [26] = assay: Antimicrobial activity against Escherichia coli 1655646 A-Y isolated from patient with pyelonephritis assessed as >3-log reduction in urinary bacterial titer after 24 hrs; format: functional, Urine; how it was run: as §2
Escherichia coli [27] = assay: Antimicrobial activity against Escherichia coli 1821386 B-D isolated from patient with pyelonephritis assessed as >3-log reduction in urinary bacterial titer after 20 hrs; format: functional, Urine; how it was run: as §1
Pseudomonas aeruginosa [28] = assay: Antimicrobial activity against Pseudomonas aeruginosa 1821383 B-E isolated from patient with pyelonephritis assessed as >3-log reduction in urinary bacterial titer after 8 hrs; format: functional, Urine
Escherichia coli [29] = assay: Antimicrobial activity against Escherichia coli 1889647 B-H isolated from patient with pyelonephritis assessed as >3-log reduction in urinary bacterial titer after 24 hrs; format: functional, Urine; how it was run: as §1
Escherichia coli [30] = assay: Antimicrobial activity against Escherichia coli 1780064 A-X isolated from patient with pyelonephritis assessed as >3-log reduction in urinary bacterial titer after 16 hrs; format: functional, Urine; how it was run: as §2
Staphylococcus aureus [31] = assay: Antimicrobial activity against Staphylococcus aureus 2215767-9 B-S isolated from patient with pyelonephritis assessed as >3-log reduction in urinary bacterial titer after 12 hrs; format: functional, Urine
Escherichia coli [32] = assay: Antimicrobial activity against Escherichia coli 1821386 B-D isolated from patient with pyelonephritis assessed as >3-log reduction in urinary bacterial titer after 12 hrs; format: functional, Urine; how it was run: as §1
[33] = test system: Staphylococcus epidermidis; assay: Antimicrobial activity against Staphylococcus epidermidis 1949822 B-J isolated from patient with pyelonephritis assessed as >3-log reduction in urinary bacterial titer after 20 hrs; format: functional, Urine

Molecule `C[C@@H](O)[C@H]1C(=O)N2C(C(=O)O)=C(S[C@@H]3CN[C@H](CNS(N)(=O)=O)C3)[C@H](C)[C@H]12` [DORIPENEM] has a urinary bactericidal titer (Escherichia coli [1]) of 256 reciprocal titer, an MIC (Enterococcus faecalis [2]) of 0.25 µg/mL (≈ 0.595 µM) and a urinary bactericidal titer (Escherichia coli [3]) of 8192 reciprocal titer. For the same molecule, the urinary bactericidal titer (Escherichia coli [4]) was 4096 reciprocal titer, the urinary bactericidal titer (Enterococcus faecalis [5]) was 1024 reciprocal titer and the urinary bactericidal titer (Escherichia coli [6]) was 2048 reciprocal titer. It also gave a urinary bactericidal titer (Escherichia coli [7]) of 65500 reciprocal titer, an MIC (Escherichia coli [8]) of 0.03 µg/mL (≈ 0.0713 µM) and a urinary bactericidal titer (Escherichia coli [9]) of 128 reciprocal titer. The MIC (Escherichia coli [10]) was 0.03 µg/mL (≈ 0.0713 µM), the urinary bactericidal titer (Escherichia coli [11]) was 1024 reciprocal titer and the urinary bactericidal titer (Escherichia coli [12]) was 32800 titer. For the same molecule, the urinary bactericidal titer (Escherichia coli [13]) was 32800 reciprocal titer.
For `C[C@H]1COc2c(N3CCN(C)CC3)c(F)cc3c(=O)c(C(=O)O)cn1c23.C[C@H]1COc2c(N3CCN(C)CC3)c(F)cc3c(=O)c(C(=O)O)cn1c23.O` [LEVOFLOXACIN], the urinary bactericidal titer (Pseudomonas aeruginosa [14]) was 16 reciprocal titer, the urinary bactericidal titer (Pseudomonas aeruginosa [15]) was 128 reciprocal titer and the urinary bactericidal titer (Staphylococcus aureus [16]) was 256 reciprocal titer. For the same molecule, the urinary bactericidal titer (Escherichia coli [17]) was 512 reciprocal titer, the urinary bactericidal titer (Staphylococcus aureus [18]) was 128 reciprocal titer and the MIC (Escherichia coli [19]) was < 0.03 µg/mL. For the same molecule, the urinary bactericidal titer (Pseudomonas aeruginosa [20]) was 8 reciprocal titer, the urinary bactericidal titer (Escherichia coli [21]) was 1024 reciprocal titer and the MIC (Enterococcus faecalis [22]) was > 32 µg/mL. The urinary bactericidal titer (Enterococcus faecalis [23]) was 0 reciprocal titer, the urinary bactericidal titer [24] was 4 reciprocal titer and the urinary bactericidal titer (Serratia marcescens) was 32 reciprocal titer. The urinary bactericidal titer [25] was 2 reciprocal titer, the urinary bactericidal titer (Escherichia coli [26]) was 256 reciprocal titer and the urinary bactericidal titer (Escherichia coli [27]) was 2048 reciprocal titer. It also gave a urinary bactericidal titer (Pseudomonas aeruginosa [28]) of 128 reciprocal titer, a urinary bactericidal titer (Escherichia coli [29]) of 256 reciprocal titer and a urinary bactericidal titer (Escherichia coli [30]) of 128 reciprocal titer. It also gave a urinary bactericidal titer (Staphylococcus aureus [31]) of 1 reciprocal titer, a urinary bactericidal titer (Escherichia coli [32]) of 2048 reciprocal titer and a urinary bactericidal titer [33] of 2 reciprocal titer.
